Values belong to the compound of their own block, whether it stands above or below them. Activity calls are given as the source filed them. The calls are words filed in the database; no cut-off is given here.
Columns and labels:
P2Y purinoceptor 2 [1] = target: T1, P2Y purinoceptor 2 (Homo sapiens, UniProt P41231); experiment: (§1) Antagonist activity at human P2Y2R expressed in human 1321N1 cells assessed as inhibition of UTPgammaS-activated calcium-mobilization preincubated for 45 mins measured every 1.52 secs for 200 secs after the addition of UTPgammaS at 15 secs by fluo-4AM-based fluorescence assay; type: functional, cell-based
T1 sequence (P41231 whole entry): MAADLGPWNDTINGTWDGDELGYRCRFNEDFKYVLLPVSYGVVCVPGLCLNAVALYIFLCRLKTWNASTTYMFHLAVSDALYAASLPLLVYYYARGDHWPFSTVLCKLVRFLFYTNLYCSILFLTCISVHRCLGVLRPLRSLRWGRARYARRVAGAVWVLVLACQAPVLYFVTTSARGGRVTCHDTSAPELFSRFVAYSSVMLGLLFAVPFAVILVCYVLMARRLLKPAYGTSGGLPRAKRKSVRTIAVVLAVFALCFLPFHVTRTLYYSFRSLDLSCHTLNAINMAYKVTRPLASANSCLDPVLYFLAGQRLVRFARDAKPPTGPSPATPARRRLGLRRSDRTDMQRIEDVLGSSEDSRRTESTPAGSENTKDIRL
Outline: (§2)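 hP2Y2R in 1321N1 astrocytoma cells. Calcium mobilization was driven by UTPγS. Single-concentration lines: compound at 10 µM, inhibition scored against the 0.1 µM UTPγS response (n=3). For the pKb line, the UTPγS concentration-response curve was run with a single antagonist concentration added, and pKb was calculated from the curve shift with the Gaddum equation.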

P2Y purinoceptor 2 [2] = target: T1, P2Y purinoceptor 2; experiment: Displacement of (E)-2-((5-(7-Chloro-2-((3-((2-(6-(3-(5,5-difluoro-7,9-dimethyl-5H-5-lambda4,6-lambda4-dipyrrolo[1,2-c:2,1-f ][1,3,2]diazaborinin-3-yl)-propanamido)hexanamido)ethyl)amino)-3-oxopropyl)amino)-4Hbenzo[5,6]cyclohepta[1,2-d]thiazol-4-yl)-2-oxo-4-thioxo-3,4-dihydropyrimidin-1(2H)-yl)methyl)-N-(1H-tetrazol-5-yl)thiazole-4-carboxamide from human N-terminal NLuc-tagged P2Y2R expressed in human 1321N1 cells incubated for 1 hr by furimazine-based NanoBRET assay; type: cell-based
Outline: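 Competition binding in 1321N1 cells expressing N-terminal NanoLuc-hP2Y2R. The fluorescent tracer was used at 1 µM (or the bodipy A tracer at 100 nM) against increasing concentrations of unlabeled ligand. After furimazine addition the BRET signal was read and pKi estimated; mean ± SEM of separate experiments.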

P2Y purinoceptor 2 [3] = target: T1, P2Y purinoceptor 2; experiment: Binding affinity to recombinant human N-terminal NLuc-tagged P2Y2R expressed in human 1321N1 cells at 10 uM incubated for 1 hr in presence of AR-C118925 by furimazine-based NanoBRET assay; type: cell-based
Outline: (§3)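 N-terminally NanoLuc-tagged hP2Y2R was stably expressed in 1321N1 cells. Cells were treated with increasing concentrations of fluorescent conjugate, or a fixed 10 µM for screening, with or without 10 µM AR-C118925 to define nonspecific binding. Furimazine substrate was then added and the BRET signal read. pKd came from saturation binding curves; mean ± SEM of separate experiments.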

P2Y purinoceptor 2 [4] = target: T1, P2Y purinoceptor 2; experiment: Binding affinity to recombinant human N-terminal NLuc-tagged P2Y2R expressed in human 1321N1 cells incubated for 1 hr in presence of AR-C118925 by furimazine-based NanoBRET assay; type: cell-based; outline: as §3
P2Y purinoceptor 2 [5] = target: T1, P2Y purinoceptor 2; experiment: as §1, with “calcium-mobilization at 10 uM” for “calcium-mobilization”, “assay relative to UTPgammaS” for “assay”; type: functional, cell-based; outline: as §2
P2Y purinoceptor 2 [6] = target: T1, P2Y purinoceptor 2; experiment: Binding affinity to human P2Y2R expressed in human 1321N1 cells assessed as localized membrane fluorescence at 100 nM after 30 mins in presence of AR-C118925 by confocal microscopy; type: cell-based
Outline: (§4)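 1321N1 astrocytoma cells expressing untagged hP2Y2R were given 100 nM fluorescent ligand and incubated 30 min at 37°C, with or without 10 µM AR-C118925 (1). Single equatorial confocal images were then taken with the fluorescent ligand and/or antagonist still present. Membrane and intracellular fluorescence were examined; images are representative of 4 experiments.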

P2Y purinoceptor 2 [7] = target: T1, P2Y purinoceptor 2; experiment: Binding affinity to human P2Y2R expressed in human 1321N1 cells assessed as localized membrane fluorescence at 100 nM after 30 mins by confocal microscopy; type: cell-based; outline: as §4
P2Y purinoceptor 2 [8] = target: T1, P2Y purinoceptor 2; experiment: Antagonist activity at human P2Y2R expressed in human 1321N1 cells assessed as inhibition of UTPgammaS-activated calcium-mobilization at 10 uM preincubated for 45 mins measured every 1.52 secs for 200 secs after the addition of UTPgammaS at 15 secs by fluo-4AM-based fluorescence assay; type: functional, cell-based; outline: as §2
[9] = Drug uptake in human 1321N1 cells assessed as intracellular fluorescence at 100 nM after 30 mins by confocal microscopy; type: ADME, cell-based; details: 0.5 h, 0.1 µM; outline: as §4

pKb (P2Y purinoceptor 2 [1]): 6.56
Compound: Cn1cc(C2c3ccc(Cl)cc3C=Cc3sc(N)nc32)c(=S)[nH]c1=O (configuration not stated)

pKb (P2Y purinoceptor 2 [1]): 6.59
Ki (P2Y purinoceptor 2 [2]): 83.2 nM
inhibition (P2Y purinoceptor 2 [2]): Dose-dependent effect
Compound: O=c1[nH]c(=S)c(C2c3ccccc3CCc3ccccc32)cn1[C@@H]1O[C@H](COP(=O)(O)OP(=O)(O)C(Cl)(Cl)P(=O)(O)O)[C@@H](O)[C@H]1O

pKb (P2Y purinoceptor 2 [1]): 6.43
Compound: Cc1ccc2c(c1)C=Cc1cc(C)ccc1C2c1cn(Cc2nc(C(=O)O)cs2)c(=O)[nH]c1=S

pKb (P2Y purinoceptor 2 [1]): 5.99
Ki (P2Y purinoceptor 2 [2]): 1550 nM
inhibition (P2Y purinoceptor 2 [2]): Dose-dependent effect
Compound: Cc1nc2c(s1)C=Cc1cc(Cl)ccc1C2c1cn(C)c(=O)[nH]c1=S (configuration not stated)

Compound: O=c1ccn([C@@H]2O[C@H](COP(=O)(O)OP(=O)(O)OP(=O)(O)S)[C@@H](O)[C@H]2O)c(=O)[nH]1 (some centres not stated)
Ki (P2Y purinoceptor 2 [2]): 3470 nM
inhibition (P2Y purinoceptor 2 [2]): Dose-dependent effect

Activity (P2Y purinoceptor 2 [3]): Active
Kd (P2Y purinoceptor 2 [4]): 12300 nM
Compound: Cc1cc(C)n2c1C=C1C=CC(CCC(=O)NCCNC(=O)CCNc3nc4c(s3)C=Cc3cc(Cl)ccc3C4c3cn(C)c(=O)[nH]c3=S)=[N+]1[B-]2(F)F (configuration not stated)

inhibition (P2Y purinoceptor 2 [5]): < 50%
Compound: Cn1cc(C2c3ccc(Cl)cc3C=Cc3sc(N4CCCCC4)nc32)c(=S)[nH]c1=O (configuration not stated)

inhibition (P2Y purinoceptor 2 [5]): < 50%
Compound: Cn1cc(C2c3ccc(Cl)cc3C=Cc3sc(NCc4ccccc4)nc32)c(=S)[nH]c1=O (configuration not stated)

inhibition (P2Y purinoceptor 2 [5]): < 50%
Compound: CN1CCN(c2nc3c(s2)C=Cc2cc(Cl)ccc2C3c2cn(C)c(=O)[nH]c2=S)CC1 (configuration not stated)

Kd (P2Y purinoceptor 2 [4]): 89.1 nM
Compound: Cc1cc(C)n2c1C=C1C=CC(CCC(=O)NCCNC(=O)CCNc3nc4c(s3)C=Cc3cc(Cl)ccc3C4c3cn(Cc4nc(C(=O)Nc5nnn[nH]5)cs4)c(=O)[nH]c3=S)=[N+]1[B-]2(F)F (configuration not stated)

inhibition (P2Y purinoceptor 2 [5]): < 50%
Compound: Cn1cc(C2c3ccc(Cl)cc3C=Cc3sc(-c4ccccc4)nc32)c(=S)[nH]c1=O (configuration not stated)

pKb (P2Y purinoceptor 2 [1]): 6.6
Compound: COCCNc1nc2c(s1)C=Cc1cc(Cl)ccc1C2c1cn(C)c(=O)[nH]c1=S (racemic)

pKb (P2Y purinoceptor 2 [1]): 6.74 to 6.78
inhibition (P2Y purinoceptor 2 [2]): Dose-dependent effect
Compound: CCOCCNc1nc2c(s1)C=Cc1cc(Cl)ccc1[C@H]2c1cn(C)c(=O)[nH]c1=S

pKb (P2Y purinoceptor 2 [1]): 6.63
Compound: COCCNc1nc2c(s1)C=Cc1cc(Cl)ccc1C2c1cn(C)c(=O)[nH]c1=S (stereo in doubt; 20)

inhibition (P2Y purinoceptor 2 [5]): < 50%
Compound: Cc1ccc2c(c1)C=Cc1cc(C)ccc1C2c1cn(C)c(=O)[nH]c1=S

inhibition (P2Y purinoceptor 2 [5]): < 50%
Compound: Cn1cc(C2c3ccc(Cl)cc3C=Cc3sc(Nc4ccccc4)nc32)c(=S)[nH]c1=O (configuration not stated)

Kd (P2Y purinoceptor 2 [4]): 759 nM
Compound: Cc1ccc2c(c1)C=Cc1cc(C)ccc1C2c1cn(Cc2cc(C(=O)NCCOCCOCCNC(=O)COc3ccc(/C=C/C4=[N+]5C(=Cc6ccc(-c7cccs7)n6[B-]5(F)F)C=C4)cc3)cc(C(=O)Nc3nnn[nH]3)c2)c(=O)[nH]c1=S

Kd (P2Y purinoceptor 2 [4]): 129 nM
Activity (P2Y purinoceptor 2 [6]): inactive
Activity (P2Y purinoceptor 2 [7]): Active
pKb (P2Y purinoceptor 2 [8]): 5.69
Drug uptake [9]: Not Active
Compound: O=C(CCCCCNC(=O)COc1ccc(/C=C/C2=[N+]3C(=Cc4ccc(-c5cccs5)n4[B-]3(F)F)C=C2)cc1)NCCNC(=O)CCNc1nc2c(s1)C=Cc1cc(Cl)ccc1C2c1cn(Cc2nc(C(=O)Nc3nnn[nH]3)cs2)c(=O)[nH]c1=S (configuration not stated)

inhibition (P2Y purinoceptor 2 [5]): < 50%
Compound: Cn1cc(C2c3ccc(Cl)cc3C=Cc3sc(N4CCOCC4)nc32)c(=S)[nH]c1=O (configuration not stated)

Activity (P2Y purinoceptor 2 [3]): Active
Kd (P2Y purinoceptor 2 [4]): 4170 nM
Compound: Cc1cc(C)n2c1C=C1C=CC(CCC(=O)NCCCCCC(=O)NCCOCCOCCNC(=O)CCNc3nc4c(s3)C=Cc3cc(Cl)ccc3C4c3cn(C)c(=O)[nH]c3=S)=[N+]1[B-]2(F)F (configuration not stated)

inhibition (P2Y purinoceptor 2 [5]): < 50%
Compound: Cn1cc(C2c3ccc(Cl)cc3C=Cc3sc(NCCc4ccccc4)nc32)c(=S)[nH]c1=O (configuration not stated)

pKb (P2Y purinoceptor 2 [1]): 6.48
Compound: Cc1nc2c(s1)C=Cc1cc(Cl)ccc1C2c1cn(Cc2nc(C(=O)Nc3nnn[nH]3)cs2)c(=O)[nH]c1=S (configuration not stated)

pKb (P2Y purinoceptor 2 [1]): 6.49
Compound: CC(C)OCCNc1nc2c(s1)C=Cc1cc(Cl)ccc1C2c1cn(C)c(=O)[nH]c1=S (configuration not stated)

pKb (P2Y purinoceptor 2 [1]): 7.11
Ki (P2Y purinoceptor 2 [2]): 129 nM
inhibition (P2Y purinoceptor 2 [2]): Dose-dependent effect
Compound: Cc1ccc2c(c1)C=Cc1cc(C)ccc1C2c1cn(Cc2nc(C(=O)Nc3nnn[nH]3)cs2)c(=O)[nH]c1=S

inhibition (P2Y purinoceptor 2 [2]): Dose-dependent effect
Compound: Cc1ccc2c(c1)C=Cc1cc(C)ccc1C2c1cn(Cc2ccc(C(=O)Nc3nnn[nH]3)o2)c(=O)[nH]c1=S

inhibition (P2Y purinoceptor 2 [5]): < 50%
Compound: Cn1cc(C2c3ccc(Cl)cc3C=Cc3sc(NCCOc4ccccc4)nc32)c(=S)[nH]c1=O (configuration not stated)

pKb (P2Y purinoceptor 2 [1]): 6.73
Compound: CCOCCNc1nc2c(s1)C=Cc1cc(Cl)ccc1C2c1cn(C)c(=O)[nH]c1=S (racemic)

Kd (P2Y purinoceptor 2 [4]): 2750 nM
Compound: Cc1ccc2c(c1)C=Cc1cc(C)ccc1C2c1cn(Cc2cc(C(=O)NCCNC(=O)COc3ccc(/C=C/C4=[N+]5C(=Cc6ccc(-c7cccs7)n6[B-]5(F)F)C=C4)cc3)cc(C(=O)Nc3nnn[nH]3)c2)c(=O)[nH]c1=S

inhibition (P2Y purinoceptor 2 [5]): < 50%
pKb (P2Y purinoceptor 2 [1]): < 5
inhibition (P2Y purinoceptor 2 [2]): Dose-dependent effect
Compound: CCOCCNc1nc2c(s1)C=Cc1cc(Cl)ccc1[C@@H]2c1cn(C)c(=O)[nH]c1=S

Kd (P2Y purinoceptor 2 [4]): 891 nM
Compound: O=C(CCNc1nc2c(s1)C=Cc1cc(Cl)ccc1C2c1cn(Cc2nc(C(=O)Nc3nnn[nH]3)cs2)c(=O)[nH]c1=S)NCCNC(=O)COc1ccc(/C=C/C2=[N+]3C(=Cc4ccc(-c5cccs5)n4[B-]3(F)F)C=C2)cc1 (configuration not stated)

Activity (P2Y purinoceptor 2 [3]): Active
Kd (P2Y purinoceptor 2 [4]): 2140 nM
pKb (P2Y purinoceptor 2 [1]): 6.3
Ki (P2Y purinoceptor 2 [2]): 398 nM
inhibition (P2Y purinoceptor 2 [2]): Dose-dependent effect
Compound: Cc1cc(C)n2c1C=C1C=CC(CCC(=O)NCCCCCC(=O)NCCNC(=O)CCNc3nc4c(s3)C=Cc3cc(Cl)ccc3C4c3cn(C)c(=O)[nH]c3=S)=[N+]1[B-]2(F)F (configuration not stated)

pKb (P2Y purinoceptor 2 [1]): 5.82
Compound: COCCNc1nc2c(s1)C=Cc1cc(Cl)ccc1C2c1cn(C)c(=O)[nH]c1=S (stereo in doubt; 21)

From ChEMBL document CHEMBL4118112, “Synthesis and Evaluation of the First Fluorescent Antagonists of the Human P2Y2 Receptor Based on AR-C118925” (J Med Chem, 2018)
